Assay results reported in ChEMBL document CHEMBL1944570, “Discovery of 4''-ether linked azithromycin-quinolone hybrid series: influence of the central linker on the antibacterial activity” (ACS Med Chem Lett, 2011).
Converted amounts (≈) assume the structure as drawn.

Legend:
Format in all cases: functional
[1] = test system: Staphylococcus aureus; assay: Antibacterial activity against ciprofloxacin-resistant Staphylococcus aureus by agar microdilution method
Outline: (§1)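 MIC by agar microdilution following NCCLS standards; strains drawn from the PLIVA Research Institute culture collection. MIC reported in μg/mL.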

[2] = test system: Staphylococcus aureus; assay: Antibacterial activity against erythromycin-susceptible Staphylococcus aureus by agar microdilution method
Outline: (§2)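 Agar microdilution MIC per NCCLS standards against strains from the Pliva Research Institute culture collection; values in µg/mL. Panel included erythromycin-susceptible strains and strains with inducible or constitutive MLS resistance.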

[3] = test system: Staphylococcus aureus; assay: Antibacterial activity against Staphylococcus aureus with inducible resistance to MLS by agar microdilution method; outline: as §1
[4] = test system: Staphylococcus aureus; assay: Antibacterial activity against constitutive MLS resistant Staphylococcus aureus by agar microdilution method; outline: as §1
[5] = test system: Staphylococcus aureus; assay: Antibacterial activity against efflux mediated macrolide resistant Staphylococcus aureus by agar microdilution method; outline: as §1
[6] = test system: Streptococcus pneumoniae; assay: Antibacterial activity against erythromycin-susceptible Streptococcus pneumoniae by agar microdilution method; outline: as §1
[7] = test system: Streptococcus pyogenes; assay: Antibacterial activity against erythromycin-susceptible Streptococcus pyogenes by agar microdilution method; outline: as §1
[8] = test system: Streptococcus pyogenes; assay: Antibacterial activity against constitutive MLS resistant Streptococcus pyogenes by agar microdilution method; outline: as §1
[9] = test system: Haemophilus influenzae; assay: Antibacterial activity against Haemophilus influenzae B0529 by agar microdilution method; outline: as §2
[10] = test system: Moraxella catarrhalis; assay: Antibacterial activity against Moraxella catarrhalis by agar microdilution method; outline: as §2
[11] = test system: Streptococcus pneumoniae; assay: Antibacterial activity against constitutive MLS resistant Streptococcus pneumoniae by agar microdilution method; outline: as §1
[12] = test system: Streptococcus pyogenes; assay: Antibacterial activity against Streptococcus pyogenes with inducible resistance to MLS by agar microdilution method; outline: as §1
[13] = test system: Streptococcus pyogenes; assay: Antibacterial activity against efflux mediated macrolide resistant Streptococcus pyogenes by agar microdilution method; outline: as §1
[14] = test system: Streptococcus pneumoniae; assay: Antibacterial activity against efflux mediated macrolide resistant Streptococcus pneumoniae by agar microdilution method; outline: as §1

| Compound | MIC [1] | MIC [2] | MIC [3] | MIC [4] | MIC [5] | MIC [6] | MIC [7] | MIC [8] | MIC [9] | MIC [10] | MIC [11] | MIC [12] | MIC [13] | MIC [14] |
| --- | --- | --- | --- | --- | --- | --- | --- | --- | --- | --- | --- | --- | --- | --- |
| CC[C@H]1OC(=O)[C@H](C)C(=O)[C@H](C)[C@@H](O[C@@H]2O[C@H](C)C[C@H](N(C)C)[C@H]2O)[C@](C)(OCC=Cc2cnc3ccccc3c2)C[C@@H](C)C(=O)[C@H](C)[C@H]2NC(=O)O[C@@]21C [CETHROMYCIN] | ≥ 64 µg/mL | ≤ 0.125 µg/mL | 0.25 µg/mL (≈ 0.326 µM) | > 64 µg/mL | 0.25 µg/mL (≈ 0.326 µM) | ≤ 0.125 µg/mL | ≤ 0.125 µg/mL | 1 µg/mL (≈ 1.31 µM) | 1 µg/mL (≈ 1.31 µM) | ≤ 0.125 µg/mL |  |  |  |  |
| CC[C@H]1OC(=O)[C@H](C)[C@@H](O[C@H]2C[C@@](C)(OC)[C@@H](OCCN3CCN(c4ccc5c(c4)c(=O)c(C(=O)O)cn5CC)CC3)[C@H](C)O2)[C@H](C)[C@@H](O[C@@H]2O[C@H](C)C[C@H](N(C)C)[C@H]2O)[C@](C)(O)C[C@@H](C)CN(C)[C@H](C)[C@H]2OC(=O)O[C@@]21C | ≥ 64 µg/mL | 1 µg/mL (≈ 0.907 µM) | 16 µg/mL (≈ 14.5 µM) | 32 µg/mL (≈ 29 µM) | 2 µg/mL (≈ 1.81 µM) | ≤ 0.125 µg/mL | 0.25 µg/mL (≈ 0.227 µM) | 32 µg/mL (≈ 29 µM) | 2 µg/mL (≈ 1.81 µM) | 4 µg/mL (≈ 3.63 µM) | 32 µg/mL (≈ 29 µM) | 4 µg/mL (≈ 3.63 µM) | 4 µg/mL (≈ 3.63 µM) |  |
| CCOC(=O)c1cn(CC)c2ccc(N3CCN(CCO[C@H]4[C@H](C)O[C@@H](O[C@H]5[C@H](C)[C@@H](O[C@@H]6O[C@H](C)C[C@H](N(C)C)[C@H]6O)[C@](C)(O)C[C@@H](C)CN(C)[C@H](C)[C@H]6OC(=O)O[C@]6(C)[C@@H](CC)OC(=O)[C@@H]5C)C[C@@]4(C)OC)CC3)cc2c1=O | ≥ 64 µg/mL | 0.5 µg/mL (≈ 0.442 µM) | 64 µg/mL (≈ 56.6 µM) | > 64 µg/mL | 8 µg/mL (≈ 7.08 µM) | ≤ 0.125 µg/mL | ≤ 0.125 µg/mL | 64 µg/mL (≈ 56.6 µM) | 1 µg/mL (≈ 0.885 µM) | 0.25 µg/mL (≈ 0.221 µM) | 64 µg/mL (≈ 56.6 µM) | 1 µg/mL (≈ 0.885 µM) | 16 µg/mL (≈ 14.2 µM) |  |
| CC[C@H]1OC(=O)[C@H](C)[C@@H](O[C@H]2C[C@@](C)(OC)[C@@H](OCCNCCOCCOCCNc3cc4c(=O)c(C(=O)O)cn(C5CC5)c4cc3Cl)[C@H](C)O2)[C@H](C)[C@@H](O[C@@H]2O[C@H](C)C[C@H](N(C)C)[C@H]2O)[C@](C)(O)C[C@@H](C)CN(C)[C@H](C)[C@@H](O)[C@]1(C)O | ≥ 64 µg/mL | 4 µg/mL (≈ 3.38 µM) | 64 µg/mL (≈ 54 µM) | 32 µg/mL (≈ 27 µM) | 1 µg/mL (≈ 0.844 µM) | ≤ 0.125 µg/mL | ≤ 0.125 µg/mL | 2 µg/mL (≈ 1.69 µM) | 4 µg/mL (≈ 3.38 µM) | 1 µg/mL (≈ 0.844 µM) | 64 µg/mL (≈ 54 µM) |  | 2 µg/mL (≈ 1.69 µM) |  |
| CC[C@H]1OC(=O)[C@H](C)[C@@H](O[C@H]2C[C@@](C)(OC)[C@@H](OCCNCCOCCNc3cc4c(cc3F)c(=O)c(C(=O)O)cn4C3CC3)[C@H](C)O2)[C@H](C)[C@@H](O[C@@H]2O[C@H](C)C[C@H](N(C)C)[C@H]2O)[C@](C)(O)C[C@@H](C)CN(C)[C@H](C)[C@H]2OC(=O)O[C@@]21C | ≥ 64 µg/mL | 8 µg/mL (≈ 6.95 µM) | 64 µg/mL (≈ 55.6 µM) | > 64 µg/mL | 64 µg/mL (≈ 55.6 µM) | ≤ 0.125 µg/mL | ≤ 0.125 µg/mL | 32 µg/mL (≈ 27.8 µM) | 4 µg/mL (≈ 3.48 µM) | 0.5 µg/mL (≈ 0.435 µM) | 16 µg/mL (≈ 13.9 µM) | 1 µg/mL (≈ 0.869 µM) | 4 µg/mL (≈ 3.48 µM) |  |
| CC[C@H]1OC(=O)[C@H](C)[C@@H](O[C@H]2C[C@@](C)(OC)[C@@H](OCCNCCNc3cc4c(=O)c(C(=O)O)cn(C5CC5)c4cc3Cl)[C@H](C)O2)[C@H](C)[C@@H](O[C@@H]2O[C@H](C)C[C@H](N(C)C)[C@H]2O)[C@](C)(O)C[C@@H](C)CN(C)[C@H](C)[C@H]2OC(=O)O[C@@]21C | ≥ 64 µg/mL | 2 µg/mL (≈ 1.78 µM) | 64 µg/mL (≈ 57 µM) | > 64 µg/mL | 4 µg/mL (≈ 3.56 µM) | ≤ 0.125 µg/mL | ≤ 0.125 µg/mL | 2 µg/mL (≈ 1.78 µM) | 2 µg/mL (≈ 1.78 µM) | 0.25 µg/mL (≈ 0.223 µM) | 64 µg/mL (≈ 57 µM) | 0.5 µg/mL (≈ 0.445 µM) | 0.5 µg/mL (≈ 0.445 µM) |  |
| CC[C@H]1OC(=O)[C@H](C)[C@@H](O[C@H]2C[C@@](C)(OC)[C@@H](OCCNCCOCCNc3cc4c(cc3F)c(=O)c(C(=O)O)cn4C3CC3)[C@H](C)O2)[C@H](C)[C@@H](O[C@@H]2O[C@H](C)C[C@H](N(C)C)[C@H]2O)[C@](C)(O)C[C@@H](C)CN(C)[C@H](C)[C@@H](O)[C@]1(C)O | ≥ 64 µg/mL | 8 µg/mL (≈ 7.11 µM) | 64 µg/mL (≈ 56.9 µM) | > 64 µg/mL | 8 µg/mL (≈ 7.11 µM) | ≤ 0.125 µg/mL | ≤ 0.125 µg/mL | 2 µg/mL (≈ 1.78 µM) | 8 µg/mL (≈ 7.11 µM) | 8 µg/mL (≈ 7.11 µM) | 2 µg/mL (≈ 1.78 µM) |  | 1 µg/mL (≈ 0.889 µM) |  |
| CC[C@H]1OC(=O)[C@H](C)[C@@H](O[C@H]2C[C@@](C)(OC)[C@@H](OCCN3CCN(c4ccc5c(c4)c(=O)c(C(=O)O)cn5CC)CC3)[C@H](C)O2)[C@H](C)[C@@H](O[C@@H]2O[C@H](C)C[C@H](N(C)C)[C@H]2O)[C@](C)(O)C[C@@H](C)CN(C)[C@H](C)[C@@H](O)[C@]1(C)O | ≥ 64 µg/mL | 2 µg/mL (≈ 1.86 µM) | 64 µg/mL (≈ 59.5 µM) | 64 µg/mL (≈ 59.5 µM) | 4 µg/mL (≈ 3.72 µM) | ≤ 0.125 µg/mL | ≤ 0.125 µg/mL | 64 µg/mL (≈ 59.5 µM) | 8 µg/mL (≈ 7.43 µM) | 4 µg/mL (≈ 3.72 µM) | 64 µg/mL (≈ 59.5 µM) | 0.25 µg/mL (≈ 0.232 µM) | 0.5 µg/mL (≈ 0.465 µM) |  |
| CC[C@H]1OC(=O)[C@H](C)[C@@H](O[C@H]2C[C@@](C)(OC)[C@@H](OCCNCCNc3cc4c(cc3F)c(=O)c(C(=O)O)cn4C3CC3)[C@H](C)O2)[C@H](C)[C@@H](O[C@@H]2O[C@H](C)C[C@H](N(C)C)[C@H]2O)[C@](C)(O)C[C@@H](C)CN(C)[C@H](C)[C@@H](O)[C@]1(C)O | ≥ 64 µg/mL | 2 µg/mL (≈ 1.85 µM) | 64 µg/mL (≈ 59.2 µM) | 64 µg/mL (≈ 59.2 µM) | 2 µg/mL (≈ 1.85 µM) | ≤ 0.125 µg/mL | ≤ 0.125 µg/mL | 1 µg/mL (≈ 0.926 µM) | 4 µg/mL (≈ 3.7 µM) | 1 µg/mL (≈ 0.926 µM) | 32 µg/mL (≈ 29.6 µM) |  | 1 µg/mL (≈ 0.926 µM) |  |
| CC[C@H]1OC(=O)[C@H](C)[C@@H](O[C@H]2C[C@@](C)(OC)[C@@H](OCCCC(=O)NCCOCCNc3cc4c(=O)c(C(=O)O)cn(C5CC5)c4cc3Cl)[C@H](C)O2)[C@H](C)[C@@H](O[C@@H]2O[C@H](C)C[C@H](N(C)C)[C@H]2O)[C@](C)(O)C[C@@H](C)CN(C)[C@H](C)[C@@H](O)[C@]1(C)O | ≥ 64 µg/mL | 2 µg/mL (≈ 1.69 µM) | 64 µg/mL (≈ 54.1 µM) | 64 µg/mL (≈ 54.1 µM) | 8 µg/mL (≈ 6.76 µM) | ≤ 0.125 µg/mL | ≤ 0.125 µg/mL | 2 µg/mL (≈ 1.69 µM) | 4 µg/mL (≈ 3.38 µM) | 4 µg/mL (≈ 3.38 µM) | 4 µg/mL (≈ 3.38 µM) |  | 1 µg/mL (≈ 0.845 µM) | 0.25 µg/mL (≈ 0.211 µM) |
| CC[C@H]1OC(=O)[C@H](C)[C@@H](O[C@H]2C[C@@](C)(OC)[C@@H](OCCNCCOCCOCCNc3cc4c(=O)c(C(=O)O)cn(C5CC5)c4cc3Cl)[C@H](C)O2)[C@H](C)[C@@H](O[C@@H]2O[C@H](C)C[C@H](N(C)C)[C@H]2O)[C@](C)(O)C[C@@H](C)CN(C)[C@H](C)[C@H]2OC(=O)O[C@@]21C | ≥ 64 µg/mL | 2 µg/mL (≈ 1.65 µM) | 64 µg/mL (≈ 52.9 µM) | 32 µg/mL (≈ 26.4 µM) | 2 µg/mL (≈ 1.65 µM) | ≤ 0.125 µg/mL | ≤ 0.125 µg/mL | 1 µg/mL (≈ 0.826 µM) | 1 µg/mL (≈ 0.826 µM) | 0.5 µg/mL (≈ 0.413 µM) | 64 µg/mL (≈ 52.9 µM) |  | 0.5 µg/mL (≈ 0.413 µM) |  |
